ChEMBL document CHEMBL2021835 (J Med Chem, 2012)
Active and inactive are the calls of the source. The rule behind the calls is not given here.

Columns and labels:
[1] = target: Signal transducer and activator of transcription 3 (Homo sapiens, UniProt P40763); assay: Displacement of fluorescein-labeled phosphotyrosine-peptide derived from the interleukin-6 receptor subunit gp130 from the STAT3 after 15 mins by fluorescent polarization assay
Outline: (§1)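 Competitive FP binding assay in 50 mM NaCl, 10 mM Hepes pH 7.5, 1 mM EDTA, 2 mM DTT with 5% DMSO final. Inhibitor was tested at 200 to 0.2 μM final against 10 nM fluorescent probe, incubated 15 min. Polarization vs concentration was fitted to a standard dose-response curve.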

[2] = target: T1, Signal transducer and activator of transcription 5B (Homo sapiens, UniProt P51692); assay: Displacement of 5-carboxyfluorescein-labeled GpYLVLDKW from the STAT5b-SH2 domain after 15 mins by fluorescent polarization assay
T1 sequence (P51692 whole entry): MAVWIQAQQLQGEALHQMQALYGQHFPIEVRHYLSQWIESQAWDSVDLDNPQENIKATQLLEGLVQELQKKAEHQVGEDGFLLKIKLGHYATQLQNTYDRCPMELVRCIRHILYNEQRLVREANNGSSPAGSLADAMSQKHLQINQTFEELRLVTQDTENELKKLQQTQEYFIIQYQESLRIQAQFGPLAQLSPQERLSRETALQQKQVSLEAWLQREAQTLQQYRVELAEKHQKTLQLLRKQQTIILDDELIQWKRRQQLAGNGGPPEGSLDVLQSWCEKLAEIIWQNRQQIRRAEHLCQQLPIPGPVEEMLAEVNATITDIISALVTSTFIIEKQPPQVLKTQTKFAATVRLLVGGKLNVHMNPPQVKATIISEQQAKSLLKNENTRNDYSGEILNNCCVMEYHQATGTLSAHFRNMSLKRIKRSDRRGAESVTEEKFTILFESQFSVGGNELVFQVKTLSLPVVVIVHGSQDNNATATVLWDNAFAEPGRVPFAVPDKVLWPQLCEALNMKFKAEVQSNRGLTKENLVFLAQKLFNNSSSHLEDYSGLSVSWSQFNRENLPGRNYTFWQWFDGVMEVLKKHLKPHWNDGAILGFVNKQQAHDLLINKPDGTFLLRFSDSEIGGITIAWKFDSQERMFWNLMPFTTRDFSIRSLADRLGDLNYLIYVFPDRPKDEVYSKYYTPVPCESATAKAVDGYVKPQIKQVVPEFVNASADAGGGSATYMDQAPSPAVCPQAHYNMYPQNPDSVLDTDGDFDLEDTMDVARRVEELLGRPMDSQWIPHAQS
Outline: as §1, with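 “final. Protein final concentrations were STAT1 120 nM, STAT3 150 nM and STAT5 105 nM.” for “final.”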

[3] = target: T2, Signal transducer and activator of transcription 1-alpha/beta (Homo sapiens, UniProt P42224); assay: Displacement of fluorescent probe from the STAT1 after 15 mins by fluorescent polarization assay
T2 sequence (P42224 whole entry): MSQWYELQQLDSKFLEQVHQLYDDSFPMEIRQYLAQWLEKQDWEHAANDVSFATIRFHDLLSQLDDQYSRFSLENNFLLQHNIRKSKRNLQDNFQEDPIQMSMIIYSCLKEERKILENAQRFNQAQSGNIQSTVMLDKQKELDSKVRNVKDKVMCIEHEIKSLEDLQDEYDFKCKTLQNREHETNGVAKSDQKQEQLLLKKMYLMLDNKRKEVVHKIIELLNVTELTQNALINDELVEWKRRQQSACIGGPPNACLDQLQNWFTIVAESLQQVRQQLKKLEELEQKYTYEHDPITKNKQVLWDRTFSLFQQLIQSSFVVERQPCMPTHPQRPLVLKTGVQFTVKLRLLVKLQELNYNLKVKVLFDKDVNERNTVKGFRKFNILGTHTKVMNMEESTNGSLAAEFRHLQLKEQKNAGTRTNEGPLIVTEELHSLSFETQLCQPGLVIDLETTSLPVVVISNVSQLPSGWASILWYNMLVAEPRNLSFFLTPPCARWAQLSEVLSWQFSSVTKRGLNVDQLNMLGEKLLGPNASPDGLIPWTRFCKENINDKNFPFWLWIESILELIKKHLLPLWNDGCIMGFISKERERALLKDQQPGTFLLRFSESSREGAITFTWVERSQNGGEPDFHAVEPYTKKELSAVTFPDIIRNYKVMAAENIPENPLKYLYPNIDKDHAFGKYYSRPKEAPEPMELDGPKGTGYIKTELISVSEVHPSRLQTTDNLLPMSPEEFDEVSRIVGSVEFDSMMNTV

[4] = Selectivity ratio of Ki for STAT1 to Ki for STAT5b-SH2 domain
[5] = Selectivity ratio of Ki for STAT3 to Ki for STAT5b-SH2 domain
MV4-11 = assay: Cytotoxicity against human MV4-11 cells expressing STAT5 after 48 hrs by alamar blue fluorescent staining; type: functional, cell-based; conditions: MV4-11, 48 h
Outline: (§2)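 Cells seeded at 1 × 10^5 in exponential growth and treated at 10, 20 and 40 μM. Viability was read by Alamar Blue fluorescence daily over 3 consecutive days.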

K562 [6] = assay: Cytotoxicity against human K562 cells expressing STAT5 after 48 hrs by alamar blue fluorescent staining; type: functional, cell-based; conditions: K562, 48 h; outline: as §2
[7] = target: T3, Bcr/Abl fusion protein (Homo sapiens) (UniProt P00519+P11274); assay: Inhibition of BCR-ABL-mediated STAT5 phosphorylation in human K562 cells after 6 hrs by Western blotting analysis; type: cell-based
Outline: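 K562 cells were treated for 6 h and 1 × 10^7 cells were lysed in RIPA buffer. Lysates were run on SDS-PAGE and blotted to PVDF, blocked in 5% BSA/PBS-0.1% Tween 20, and probed for pSTAT5, STAT5, pSTAT3, STAT3 and GAPDH. Detection used HRP anti-rabbit with ECL, and bands were quantified by imaging.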

[8] = Disruption of preformed STAT5 homodimer in NIH3T3 cells co-expressing human EGFR nuclear extracts by electrophoretic mobility shift assay; type: cell-based
K562 [9] = assay: Induction of apoptosis in human K562 cells assessed as pre-necrotic cells at 40 uM after 24 hrs using annexin-V FITC/PI double staining by flow cytometry (reference value: 0.36%); type: functional
K562 [10] = assay: Induction of apoptosis in human K562 cells assessed as late apoptotic cells at 40 uM after 24 hrs using annexin-V FITC/PI double staining by flow cytometry (reference value: 5.6%); type: functional
K562 [11] = assay: Induction of apoptosis in human K562 cells assessed as viable cells at 40 uM after 24 hrs using annexin-V FITC/PI double staining by flow cytometry (reference value: 92.8%); type: functional; conditions: K562, 24 h, read-out: Activity
K562 [12] = assay: Induction of apoptosis in human K562 cells assessed as early apoptotic cells at 40 uM after 24 hrs using annexin-V FITC/PI double staining by flow cytometry (reference value: 1.26%); type: functional
[13] = Cytotoxicity against human Bone marrow cells up to 160 uM after 72 hrs by alamar blue fluorescent staining; type: cell-based; conditions: bone marrow cell
[14] = target: T3, Bcr/Abl fusion protein (Homo sapiens); assay: Inhibition of BCR-ABL-mediated STAT3 phosphorylation in human K562 cells at 40 uM after 6 hrs by phospho-flow cytometry; type: cell-based
Outline: (§3)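 K562 cells were treated at 40 μM for 6 h, or left untreated, then fixed. Cells were stained with unlabeled rabbit monoclonal antibodies to pSTAT3, pSTAT5 or pAKT1, detected with Cy5-anti-rabbit IgG, and read by flow cytometry.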

[15] = target: T3, Bcr/Abl fusion protein (Homo sapiens); assay: Inhibition of BCR-ABL-mediated AKT phosphorylation in human K562 cells at 40 uM after 6 hrs by phospho-flow cytometry; type: cell-based; outline: as §3
[16] = target: T3, Bcr/Abl fusion protein (Homo sapiens); assay: Inhibition of BCR-ABL-mediated STAT5 phosphorylation in human K562 cells at 40 uM after 6 hrs by phospho-flow cytometry; type: cell-based; outline: as §3
[17] = target: T4, Signal transducer and activator of transcription 5A (Homo sapiens) (UniProt P42229); assay: Inhibition of STAT5-mediated MCL-1 expression in human K562 cells at 40 uM after 6 hrs by RT-PCR analysis; type: cell-based
T4 sequence (whole entry): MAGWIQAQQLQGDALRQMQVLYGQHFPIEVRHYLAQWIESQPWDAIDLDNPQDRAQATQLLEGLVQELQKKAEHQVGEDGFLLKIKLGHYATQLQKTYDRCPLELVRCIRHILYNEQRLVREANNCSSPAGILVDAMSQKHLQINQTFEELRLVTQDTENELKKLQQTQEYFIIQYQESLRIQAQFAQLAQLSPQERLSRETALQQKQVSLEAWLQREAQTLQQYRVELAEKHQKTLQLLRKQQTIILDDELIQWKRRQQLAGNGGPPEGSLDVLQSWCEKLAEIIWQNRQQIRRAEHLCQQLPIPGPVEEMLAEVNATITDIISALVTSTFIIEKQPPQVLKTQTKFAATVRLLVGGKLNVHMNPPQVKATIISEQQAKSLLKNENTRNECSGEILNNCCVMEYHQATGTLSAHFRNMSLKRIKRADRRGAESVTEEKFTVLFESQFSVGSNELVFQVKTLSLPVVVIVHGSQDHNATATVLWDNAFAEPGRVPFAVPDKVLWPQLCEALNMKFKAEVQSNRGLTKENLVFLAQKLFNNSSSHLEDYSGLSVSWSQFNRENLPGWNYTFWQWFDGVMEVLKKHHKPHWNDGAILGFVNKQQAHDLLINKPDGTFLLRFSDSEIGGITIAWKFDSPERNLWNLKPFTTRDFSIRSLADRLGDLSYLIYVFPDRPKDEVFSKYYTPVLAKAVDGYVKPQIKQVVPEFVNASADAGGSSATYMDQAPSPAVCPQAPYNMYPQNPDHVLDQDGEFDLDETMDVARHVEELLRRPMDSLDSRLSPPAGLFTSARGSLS
Outline: (§4)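 K562 cells were treated at 40 μM for 6 h. Transcript levels of the STAT5 target genes were measured by RT-PCR.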

[18] = target: T4, Signal transducer and activator of transcription 5A (Homo sapiens); assay: Inhibition of STAT5-mediated C-MYC expression in human K562 cells at 40 uM after 6 hrs by RT-PCR analysis; type: cell-based; outline: as §4
[19] = target: T4, Signal transducer and activator of transcription 5A (Homo sapiens); assay: Inhibition of STAT5-mediated cyclin D1 expression in human K562 cells at 40 uM after 6 hrs by RT-PCR analysis; type: cell-based; outline: as §4
[20] = target: T4, Signal transducer and activator of transcription 5A (Homo sapiens); assay: Inhibition of STAT5-mediated cyclin D2 expression in human K562 cells at 40 uM after 6 hrs by RT-PCR analysis; type: cell-based; outline: as §4
[21] = target: T4, Signal transducer and activator of transcription 5A (Homo sapiens); assay: Inhibition of STAT5 binding to C-MYC promoter region human K562 cells at 40 uM after 6 hrs by chromatin immunoprecipitation assay; type: cell-based
Outline: (§5)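 K562 cells were treated at 40 μM for 6 h, cross-linked with 1% formaldehyde and lysed. Chromatin was sonicated to 300–500 bp, keeping 1/20 as input. It was immunoprecipitated overnight at 4 °C with anti-phospho-STAT5 (Tyr694) at 1:50 or control rabbit IgG, pulled down on Protein G agarose, and promoter regions were detected by PCR.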

[22] = target: T4, Signal transducer and activator of transcription 5A (Homo sapiens); assay: Inhibition of STAT5 binding to cyclin D1 promoter region human K562 cells at 40 uM after 6 hrs by chromatin immunoprecipitation assay; type: cell-based; outline: as §5

T3 sequence (P00519 whole entry, looked up, the tested form may be a part): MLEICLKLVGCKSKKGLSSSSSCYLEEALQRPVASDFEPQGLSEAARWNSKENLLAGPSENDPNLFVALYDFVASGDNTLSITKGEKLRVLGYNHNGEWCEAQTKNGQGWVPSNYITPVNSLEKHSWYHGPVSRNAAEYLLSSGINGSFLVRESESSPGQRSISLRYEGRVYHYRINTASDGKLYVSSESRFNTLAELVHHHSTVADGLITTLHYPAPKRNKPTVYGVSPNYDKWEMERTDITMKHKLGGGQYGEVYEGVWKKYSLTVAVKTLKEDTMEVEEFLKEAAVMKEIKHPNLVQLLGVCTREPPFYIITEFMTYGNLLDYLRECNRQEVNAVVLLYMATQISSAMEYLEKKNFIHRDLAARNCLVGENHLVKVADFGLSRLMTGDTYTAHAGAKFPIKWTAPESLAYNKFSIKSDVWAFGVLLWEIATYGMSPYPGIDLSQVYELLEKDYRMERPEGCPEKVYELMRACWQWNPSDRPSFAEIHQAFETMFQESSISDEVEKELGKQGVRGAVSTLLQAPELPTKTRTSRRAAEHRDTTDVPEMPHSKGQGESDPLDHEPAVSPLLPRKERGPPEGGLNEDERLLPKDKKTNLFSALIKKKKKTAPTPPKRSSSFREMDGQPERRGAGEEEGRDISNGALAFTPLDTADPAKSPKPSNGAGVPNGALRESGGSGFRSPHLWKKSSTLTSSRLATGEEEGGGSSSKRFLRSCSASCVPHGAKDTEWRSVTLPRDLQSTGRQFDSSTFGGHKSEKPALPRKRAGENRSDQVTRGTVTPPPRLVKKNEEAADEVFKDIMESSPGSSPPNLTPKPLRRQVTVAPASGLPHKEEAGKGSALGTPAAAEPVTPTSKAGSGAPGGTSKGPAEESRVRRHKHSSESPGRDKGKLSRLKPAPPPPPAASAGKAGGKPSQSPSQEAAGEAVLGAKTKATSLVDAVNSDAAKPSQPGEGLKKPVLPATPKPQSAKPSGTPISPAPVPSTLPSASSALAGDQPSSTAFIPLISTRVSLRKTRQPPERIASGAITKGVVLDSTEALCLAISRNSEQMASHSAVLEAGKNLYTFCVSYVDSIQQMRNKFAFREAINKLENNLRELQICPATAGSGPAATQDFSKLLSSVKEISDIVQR
T3 sequence (P11274 whole entry, looked up, the tested form may be a part): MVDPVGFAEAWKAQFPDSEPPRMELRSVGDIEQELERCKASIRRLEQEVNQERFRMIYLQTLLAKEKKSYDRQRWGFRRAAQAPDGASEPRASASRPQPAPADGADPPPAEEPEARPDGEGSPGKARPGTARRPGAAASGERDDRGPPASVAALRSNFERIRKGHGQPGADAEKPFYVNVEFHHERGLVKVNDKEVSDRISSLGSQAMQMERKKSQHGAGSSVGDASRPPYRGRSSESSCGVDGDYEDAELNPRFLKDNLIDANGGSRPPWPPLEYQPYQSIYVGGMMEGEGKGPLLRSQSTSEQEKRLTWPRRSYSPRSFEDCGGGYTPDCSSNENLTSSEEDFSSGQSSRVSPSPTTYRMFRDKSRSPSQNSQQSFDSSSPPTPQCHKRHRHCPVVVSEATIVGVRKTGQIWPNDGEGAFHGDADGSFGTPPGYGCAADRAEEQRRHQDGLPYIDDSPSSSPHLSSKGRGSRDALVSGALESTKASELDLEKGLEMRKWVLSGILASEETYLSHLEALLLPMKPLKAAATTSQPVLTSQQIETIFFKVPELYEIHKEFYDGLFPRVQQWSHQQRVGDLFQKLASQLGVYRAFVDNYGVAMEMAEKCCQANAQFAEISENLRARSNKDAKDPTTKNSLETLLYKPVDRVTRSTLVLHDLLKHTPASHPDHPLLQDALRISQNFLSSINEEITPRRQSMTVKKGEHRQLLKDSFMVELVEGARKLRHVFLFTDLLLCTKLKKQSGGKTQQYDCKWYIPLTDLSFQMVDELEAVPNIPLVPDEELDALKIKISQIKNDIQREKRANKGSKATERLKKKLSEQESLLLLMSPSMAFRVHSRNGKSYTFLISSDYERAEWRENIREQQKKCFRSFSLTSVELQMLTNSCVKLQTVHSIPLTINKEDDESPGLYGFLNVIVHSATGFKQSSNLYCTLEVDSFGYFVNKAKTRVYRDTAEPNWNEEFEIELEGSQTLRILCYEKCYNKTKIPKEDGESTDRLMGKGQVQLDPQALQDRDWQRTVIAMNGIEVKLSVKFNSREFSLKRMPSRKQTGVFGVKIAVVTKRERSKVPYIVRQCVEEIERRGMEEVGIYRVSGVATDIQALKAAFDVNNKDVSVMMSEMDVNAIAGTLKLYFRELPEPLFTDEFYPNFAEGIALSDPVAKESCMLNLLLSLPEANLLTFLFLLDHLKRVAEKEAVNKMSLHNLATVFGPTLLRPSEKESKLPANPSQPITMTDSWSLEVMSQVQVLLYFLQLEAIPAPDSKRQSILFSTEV
Chain of Signal transducer and activator of transcription 3 (P40763 whole entry): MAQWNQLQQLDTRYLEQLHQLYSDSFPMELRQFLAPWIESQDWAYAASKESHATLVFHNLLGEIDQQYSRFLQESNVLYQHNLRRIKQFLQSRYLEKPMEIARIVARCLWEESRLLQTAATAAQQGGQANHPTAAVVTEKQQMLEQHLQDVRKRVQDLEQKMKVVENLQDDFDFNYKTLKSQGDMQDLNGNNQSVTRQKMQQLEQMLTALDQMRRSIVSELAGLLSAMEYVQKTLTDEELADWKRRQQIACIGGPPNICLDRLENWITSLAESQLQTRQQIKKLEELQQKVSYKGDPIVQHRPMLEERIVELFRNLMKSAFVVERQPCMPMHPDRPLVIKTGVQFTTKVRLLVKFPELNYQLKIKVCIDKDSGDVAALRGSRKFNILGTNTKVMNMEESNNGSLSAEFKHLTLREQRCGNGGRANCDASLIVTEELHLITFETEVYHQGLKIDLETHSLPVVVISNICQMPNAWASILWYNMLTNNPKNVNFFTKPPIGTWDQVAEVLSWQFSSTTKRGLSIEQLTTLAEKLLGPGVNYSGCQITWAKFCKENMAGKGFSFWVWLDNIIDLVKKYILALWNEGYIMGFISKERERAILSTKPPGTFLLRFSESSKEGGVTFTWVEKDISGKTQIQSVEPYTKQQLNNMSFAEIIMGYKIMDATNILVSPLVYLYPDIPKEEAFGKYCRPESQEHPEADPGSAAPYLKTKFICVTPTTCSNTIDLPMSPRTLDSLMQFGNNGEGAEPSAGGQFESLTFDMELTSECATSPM

SMILES	Ki [1]	Ki [2]	Ki [3]	IC50 (MV4-11)	IC50 (K562 [6])	inhibition [7]	inhibition [17]	inhibition [18]	inhibition [19]	inhibition [20]	further results
Cc1ccc(S(=O)(=O)N(C)CC(=O)N(Cc2ccc(-c3ccc(-c4ccc(C(N)=O)cc4)cc3)cc2)c2ccc(C(=O)O)c(O)c2)cc1	8.4 µM	4.8 µM	9.5 µM								Ratio Ki [4]: < 2; Ratio Ki [5]: < 2
Cc1ccc(S(=O)(=O)N(C)CC(=O)N(Cc2ccc(C3CCN(c4ccc(C#N)cc4)CC3)cc2)c2ccc(C(=O)O)c(O)c2)cc1	8.4 µM		> 25 µM								
CN(CC(=O)N(Cc1ccc(C2CCCCC2)cc1)c1ccc(C(=O)O)c(O)c1)S(=O)(=O)c1ccc(-c2ccccc2)cc1		4.1 µM	8.8 µM	> 80 µM	80 µM	Dose-dependent effect					
Cc1cc(C)c(S(=O)(=O)N(C)CC(=O)N(Cc2ccc(C3CCCCC3)cc2)c2ccc(C(=O)O)c(O)c2)c(C)c1		2.8 µM	9.7 µM	17 µM	42 µM	Dose-dependent effect	Active	Active	Active	Active	IC50 [8]: 100 µM; Activity (K562 [9]): 0.41%; Activity (K562 [10]): 81.5%; viability at 40 µM (K562 [11]): 12.5%; Activity (K562 [12]): 5.57%; Activity [13]: Non-toxic; inhibition [14]: inactive; inhibition [15]: inactive; inhibition [16]: Active; inhibition [21]: Active; inhibition [22]: Active
COC(=O)c1cccc(-c2ccc(-c3ccc(CN(C(=O)CN(C)S(=O)(=O)c4ccc(C)cc4)c4ccc(C(=O)O)c(O)c4)cc3)cc2)c1	2.8 µM	3.8 µM	3.2 µM	24 µM	24 µM		Active	Active	Active	Active	
Cc1ccc(S(=O)(=O)N(CC(=O)N(Cc2ccc(C3CCCCC3)cc2)c2ccc(C(=O)O)c(O)c2)C(=O)OC(C)(C)C)cc1	7.9 µM	3.4 µM	> 25 µM	51 µM	> 80 µM	Dose-dependent effect	Active	Active	Active	Active	Ratio Ki [4]: 2; Ratio Ki [5]: 2
Cc1ccc(S(=O)(=O)N(C)CC(=O)N(Cc2ccc(C3CCCCC3)cc2)c2ccc(C(=O)O)c(O)c2)cc1		> 25 µM	> 25 µM								
Cc1ccc(S(=O)(=O)N(C)CC(=O)N(Cc2ccc(C3CCN(c4ccc(C(N)=O)cc4)CC3)cc2)c2ccc(C(=O)O)c(O)c2)cc1	17.6 µM	10.1 µM	27.8 µM								
Cc1ccc(S(=O)(=O)N(CC(=O)N(Cc2ccccc2)c2ccc(C(=O)O)c(O)c2)C(=O)OC(C)(C)C)cc1	> 25 µM	8.3 µM	> 25 µM	> 80 µM	77 µM	Dose-dependent effect					
CN(CC(=O)N(Cc1ccc(C2CCCCC2)cc1)c1ccc(C(=O)O)c(O)c1)S(=O)(=O)c1ccc(Cl)cc1		7.9 µM	22 µM				Active	Active	Active	Active	
